One may read the IC50 as the midpoint of a concentration-inhibition curve.

The subject of one data set is Leishmania donovani. The data set can be described thus: Antileishmanial activity against Leishmania donovani LD-1S/MHOM/SD/00-strain 1S amastigotes. In kind it is functional, organism-based. The method in brief:
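Axenic (cell-free) L. donovani amastigotes; parasite growth and survival read with PicoGreen. Single-concentration screen at 10 μg/mL in duplicate, expressed as % growth versus control; samples at ≤50% growth then tested at […], 0.08, 0.4, 2 and 10 μg/mL to derive IC50. Amphotericin B positive control.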

The subject of a further data set is Plasmodium falciparum. Briefly: Antimalarial activity against Plasmodium falciparum. Format: functional, organism-based. The method in brief: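 Run per the authors' earlier protocol with chloroquine as positive control; duplicate wells at 10, 2, 0.4, 0.08 and 0.016 μg/mL.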
The next data set has as its system Trypanosoma cruzi. Briefly: Antitrypanosomal activity against Trypanosoma cruzi. In kind it is functional, organism-based. The method in brief: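 Buckner et al. protocol with nifurtimox as positive control; tested in duplicate at 10, 2, 0.4, 0.08 and 0.016 μg/mL.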
The test system of a further data set is Vero. The data set can be described thus: Cytotoxicity against african green monkey Vero cells by MTT assay. In kind it is cell-based. The following applies: Chlorocebus sabaeus. (In general: Tetrazolium dyes change colour on reduction, which living cells bring about.)
Data set [1] can be described thus: Therapeutic index, ratio of IC50 for african green monkey Vero cells to IC50 for Leishmania donovani LD-1S/MHOM/SD/00-strain 1S amastigotes. The following applies: read-out: Ratio IC50. Format: cell-based. The method in brief:
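Therapeutic window calculated as Vero-cell IC50 (MTT cytotoxicity) divided by IC50 against axenic L. donovani amastigotes (PicoGreen growth/survival assay).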

The mark [2] stands for this setting: Leishmania donovani, 1S, read-out: IC50.

SMILES strings stand for the structures.

With `Oc1cccc2c1[C@@H](O)CCC21Oc2cccc3cccc(c23)O1`, the IC50 with Leishmania donovani (setting [2]) is 8.4 µM; in the data set on Plasmodium falciparum it was greater than 10 µM; in the data set on Trypanosoma cruzi, 26.5 µM; in the data set with Vero it was 150 µM. In addition, in data set [1], the selectivity ratio turned out to be 18.

Take `O=C1C=CC(=O)C2=C1[C@@H](O)CCC21Oc2cccc3cccc(c23)O1`: the IC50 with Leishmania donovani (setting [2]) was 0.62 µM; in the data set on Plasmodium falciparum it was greater than 10 µM; with Trypanosoma cruzi, greater than 10 µM; in the data set on Vero, 152 µM. In data set [1], the selectivity ratio is 245.

The molecule `C[C@@H]1[C@H](O)[C@@H](C)/C=C/C=C/C=C/C=C/C=C/C=C/C=C/[C@H](O[C@@H]2O[C@H](C)[C@@H](O)[C@H](N)[C@@H]2O)C[C@@H]2O[C@](O)(C[C@@H](O)C[C@@H](O)[C@H](O)CC[C@@H](O)C[C@@H](O)CC(=O)O[C@H]1C)C[C@H](O)[C@H]2C(=O)O` [AMPHOTERICIN B] returned a half-inhibitory concentration (IC50) with Leishmania donovani of 0.07 µg/mL.

Regarding `COc1cc2c(c(OC)c1)C(C)=[N+](c1ccc(OC)c3c(OC)cc(C)cc13)[C@@H](C)C2.O=C([O-])C(F)(F)F` [ANCISANCISTROCLADINIUM A], the 50% inhibitory concentration (IC50) in the data set on Leishmania donovani (setting [2]) is 0.722 µg/mL.

On to `COc1cc2c(c(OC)c1)C(C)=[N+](c1ccc3cc(C)cc(OC)c3c1O)[C@@H](C)C2.O=C([O-])C(F)(F)F` [ANCISTROCLADINIUM B], for which, in the data set with Leishmania donovani (setting [2]), the IC50 was 1.1 µg/mL.

Regarding `CC1CS(=O)(=O)CCN1/N=C/c1ccc([N+](=O)[O-])o1` (centres undefined) [NIFURTIMOX], in the data set on Trypanosoma cruzi, half-maximal inhibition (IC50) required 3 µg/mL.

Consider `O=C1CCC2(Oc3cccc4cccc(c34)O2)c2cccc(O)c21` [PALMARUMYCIN CP2], for which the IC50 with Leishmania donovani (setting [2]) was 3.93 µM; in the data set with Plasmodium falciparum, greater than 10 µM; in the data set on Trypanosoma cruzi it was 18.5 µM; in the data set on Vero, 162 µM. Besides, the selectivity ratio in data set [1] was found to be 41.

Consider `O=C1CCC2(Oc3cccc4cccc(c34)O2)c2c(O)ccc(O)c21` [PALMARUMYCIN CP17], for which the 50% inhibitory concentration (IC50) with Leishmania donovani (setting [2]) is 1.34 µM; in the data set on Plasmodium falciparum, greater than 10 µM; in the data set with Trypanosoma cruzi it was greater than 10 µM; in the data set with Vero, 174 µM. Also, in data set [1], the selectivity ratio amounted to 130.

For `O=C1C=C[C@]23Oc4ccc(O)c5c4[C@](CCC5=O)(Oc4cccc1c42)O3` [PREUSSOMERIN EG1], the IC50 is 0.12 µM in the data set with Leishmania donovani (setting [2]), 16.5 µM in the data set on Plasmodium falciparum, greater than 10 µM in the data set with Trypanosoma cruzi and 9 µM with Vero. The selectivity ratio in data set [1] was 75.

The record behind these values is ChEMBL document CHEMBL1151709, “Antileishmanial constituents of the Panamanian endophytic fungus Edenia sp” (J Nat Prod, 2008).
